Source: ChEMBL document CHEMBL5346963, “Innovative Strategy toward Mutant CFTR Rescue in Cystic Fibrosis: Design and Synthesis of Thiadiazole Inhibitors of the E3 Ligase RNF5” (J Med Chem, 2023)
Calls of active or inactive are those of the source. Unless noted, the rule behind the calls is not given here.

Experiments:
[1] = Aggregation property of the compound in PBS buffer at pH 7.5 by 1D 1H-NMR analysis; format: physicochemical
Procedure, shortened: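 Solubility by 1H 1D NMR and aggregation by WaterLOGSY at 298 K in PBS pH 7.5 with 1 μM ZnCl2, 1 mM DTT, 10% D2O, 1% DMSO-d6. Theoretical concentrations 20, 50 and 100 μM, with 200 μM 4-trifluoromethyl benzoic acid as internal reference. WaterLOGSY: mixing time 1.7 s, relaxation delay 2 s, 256 scans.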

CFBE41o- [2] = assay: Induction of autophagy in human CFBE41o- cells harbouring CFTR F508del mutant assessed as increase in number of autophagic vacuoles at 20 nM incubated for 3 hrs by confocal microscopy based analysis; format: functional, cell-based
Procedure, shortened: (§1)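 CFBE41o– F508del/HS-YFP cells (50,000/well) were treated 24 h with compound (5 μM), VX-809 (1 μM) or DMSO. SAR405 (2 μM) and torin1 (20 nM) were added near the end of incubation. Cells were then loaded with 50 μM MDC in PBS for 10 min at 37 °C, washed, and imaged. MDC spot number was normalized to control. n = 3; ANOVA with Dunnett test.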

[3] = system: Cystic fibrosis transmembrane conductance regulator (Homo sapiens), P13569 [F508del]; assay: Corrector activity at CFTR F508del mutant in human CFBE41o- cells assessed as decrease in accumulation of ubiquitylated CFTR at 10 uM incubated for 4 hrs in presence of MG-132 by Western blot analysis; format: cell-based
Chain of Cystic fibrosis transmembrane conductance regulator (Homo sapiens), P13569 [F508del] (P13569 as listed by the source): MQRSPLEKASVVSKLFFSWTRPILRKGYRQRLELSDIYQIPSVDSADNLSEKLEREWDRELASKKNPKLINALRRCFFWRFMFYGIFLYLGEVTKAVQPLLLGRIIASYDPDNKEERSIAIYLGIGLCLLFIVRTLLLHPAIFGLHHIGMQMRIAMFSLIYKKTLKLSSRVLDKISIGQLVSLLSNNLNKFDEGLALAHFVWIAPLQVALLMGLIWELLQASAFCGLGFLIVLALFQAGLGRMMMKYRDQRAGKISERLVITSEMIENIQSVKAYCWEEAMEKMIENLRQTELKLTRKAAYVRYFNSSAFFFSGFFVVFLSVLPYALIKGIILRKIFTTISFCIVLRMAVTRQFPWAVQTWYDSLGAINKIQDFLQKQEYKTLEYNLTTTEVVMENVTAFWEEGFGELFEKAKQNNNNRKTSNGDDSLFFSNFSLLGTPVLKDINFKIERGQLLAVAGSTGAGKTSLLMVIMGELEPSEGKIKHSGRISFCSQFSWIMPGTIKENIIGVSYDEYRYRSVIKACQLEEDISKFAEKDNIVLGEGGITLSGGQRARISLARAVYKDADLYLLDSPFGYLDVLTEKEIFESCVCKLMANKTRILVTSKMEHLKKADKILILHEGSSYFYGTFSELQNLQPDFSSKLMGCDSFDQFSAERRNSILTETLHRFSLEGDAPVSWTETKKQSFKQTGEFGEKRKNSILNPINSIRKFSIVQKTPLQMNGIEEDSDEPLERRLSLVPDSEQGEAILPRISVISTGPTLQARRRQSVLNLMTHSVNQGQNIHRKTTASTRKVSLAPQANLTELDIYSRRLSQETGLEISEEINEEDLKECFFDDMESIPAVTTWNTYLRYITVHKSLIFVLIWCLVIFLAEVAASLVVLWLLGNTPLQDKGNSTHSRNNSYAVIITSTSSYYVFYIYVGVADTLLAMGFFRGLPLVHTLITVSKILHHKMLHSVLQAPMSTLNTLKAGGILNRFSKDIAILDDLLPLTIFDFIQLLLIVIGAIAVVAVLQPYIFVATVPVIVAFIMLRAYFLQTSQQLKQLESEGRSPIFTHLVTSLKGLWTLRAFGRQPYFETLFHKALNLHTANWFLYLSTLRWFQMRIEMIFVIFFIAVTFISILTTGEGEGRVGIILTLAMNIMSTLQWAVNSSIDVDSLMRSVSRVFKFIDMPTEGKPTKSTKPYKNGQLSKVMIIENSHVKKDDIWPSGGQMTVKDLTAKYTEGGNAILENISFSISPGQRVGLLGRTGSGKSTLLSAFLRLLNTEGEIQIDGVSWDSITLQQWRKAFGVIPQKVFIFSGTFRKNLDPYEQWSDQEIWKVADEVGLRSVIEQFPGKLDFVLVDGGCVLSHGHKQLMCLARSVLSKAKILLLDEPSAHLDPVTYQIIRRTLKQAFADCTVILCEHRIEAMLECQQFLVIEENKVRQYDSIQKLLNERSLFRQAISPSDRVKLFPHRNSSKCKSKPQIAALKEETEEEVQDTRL
Procedure, shortened: (§2)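 Confluent CFBE41o– F508del cells were treated 24 h, with MG-132 (10 μM) or DMSO in the last 4 h. Lysate (600 μg protein) was immunoprecipitated with rabbit anti-CFTR (2 μg, 1 h RT) and protein A/G beads, then eluted reducing. Samples ran on 4–15% gradient SDS-PAGE and were western blotted. Bands were read by chemiluminescence, with densitometry of ubiquitylated CFTR.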

[4] = system: Cystic fibrosis transmembrane conductance regulator (Homo sapiens), P13569 [F508del]; assay: Corrector activity at CFTR F508del mutant in human CFBE41o- cells assessed as appearance of CFTR mutant forms at 10 uM incubated for 4 hrs by Western blot analysis; format: cell-based
CFBE41o- [5] = assay: Antiproliferative activity against human CFBE41o- cells harbouring CFTR F508del mutant/HS-YFP at 5 uM incubated for 48 hrs; format: toxicity, cell-based
Procedure, shortened: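 Cells plated at 5000/well and treated after 6 h with compound (5 μM) or DMSO. Cell-covered area was followed by the YFP signal over 48 h on a high-content imager. Means ± SEM, n = 6. Three independent experiments; ANOVA with Dunnett test.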

CFBE41o- [6] = assay: Induction of apoptosis in human CFBE41o- cells assessed as increase in apoptosis at 1 uM incubated for 24 hrs by Hoechst 33342 and propidium iodide staining based analysis; format: toxicity, cell-based
Procedure, shortened: (§3)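 Cells were plated at 10,000/well and treated after 6 h with compound (5, 20, 100 μM), VX-809 (1 μM), MG132 (50 μM) or DMSO for 24 h. Hoechst 33342 counted total nuclei and propidium iodide counted apoptotic nuclei, by high-content imaging. Means ± SEM; ANOVA with Dunnett test.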

CFBE41o- [7] = assay: Induction of autophagy in human CFBE41o- cells harbouring CFTR F508del mutant assessed as increase in number of autophagic vacuoles at 5 uM incubated for 24 hrs by confocal microscopy based analysis; format: functional, cell-based; procedure, shortened: as §1
CFBE41o- [8] = assay: Induction of apoptosis in human CFBE41o- cells assessed as increase in apoptosis at 100 uM incubated for 24 hrs by Hoechst 33342 and propidium iodide staining based analysis; format: toxicity, cell-based; procedure, shortened: as §3
[9] = system: Cystic fibrosis transmembrane conductance regulator (Homo sapiens), P13569 [F508del]; assay: Corrector activity at CFTR F508del mutant in human CFBE41o- cells assessed as rescue of CFTR mutant at 5 uM incubated for 24 hrs in presence of VX661/VX-445 by Western blot analysis; format: cell-based
[10] = system: Cystic fibrosis transmembrane conductance regulator (Homo sapiens), P13569 [F508del]; assay: Corrector activity at CFTR F508del mutant in human CFBE41o- cells assessed as increase in CFTR mutant activity at 5 uM in presence of VX-809 incubated for 24 hrs; format: cell-based
Procedure, shortened: (§4)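 CFBE41o– cells stably expressing F508del-CFTR and HS-YFP were treated 24 h after seeding; DMSO and VX-809 (1 μM) served as controls. Cells were stimulated 25 min with forskolin (20 μM) plus VX-770 (1 μM). YFP was read for 2 s before and 12 s after iodide injection. Initial slope came from an exponential fit of the final 11 s. Three independent experiments.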

[11] = system: Cystic fibrosis transmembrane conductance regulator (Homo sapiens), P13569 [F508del]; assay: Corrector activity at CFTR F508del mutant in human CFBE41o- cells assessed as appearance of CFTR mutant forms at 5 uM incubated for 24 hrs in presence of MG-132 by Western blot analysis; format: cell-based; procedure, shortened: as §2
[12] = system: Cystic fibrosis transmembrane conductance regulator (Homo sapiens), P13569 [F508del]; assay: Corrector activity at CFTR F508del mutant in human CFBE41o- cells transfected with NT siRNA assessed as increase in CFTR mutant activity at 5 uM incubated for 24 hrs in presence of VX-661/VX-445; format: cell-based
Procedure, shortened: (§5)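 CFBE41o– F508del/HS-YFP cells were reverse-transfected with 50 nM (final) NT or RNF5 siRNA using lipofectamine 2000. Medium was changed next day, then compounds were given for 24 h at 37 °C. Readout was the YFP iodide-influx assay after forskolin (20 μM) plus VX-770 (1 μM) stimulation.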

[13] = system: Cystic fibrosis transmembrane conductance regulator (Homo sapiens), P13569 [F508del]; assay: Corrector activity at CFTR F508del mutant in human CFBE41o- cells assessed as increase in CFTR mutant activity at 5 uM in presence of VX-445 incubated for 24 hrs; format: cell-based; procedure, shortened: as §4
[14] = system: Cystic fibrosis transmembrane conductance regulator (Homo sapiens), P13569 [F508del]; assay: Corrector activity at CFTR F508del mutant in human CFBE41o- cells assessed as decrease in accumulation of ubiquitylated CFTR at 5 uM incubated for 24 hrs in presence of VX-661/VX-445 by Western blot analysis; format: cell-based; procedure, shortened: as §2
[15] = system: Cystic fibrosis transmembrane conductance regulator (Homo sapiens), P13569 [F508del]; assay: Corrector activity at CFTR F508del mutant in human CFBE41o- cells transfected with NT siRNA assessed as increase in CFTR mutant activity at 5 uM incubated for 24 hrs; format: cell-based; procedure, shortened: as §5
[16] = system: Cystic fibrosis transmembrane conductance regulator (Homo sapiens), P13569 [F508del]; assay: Corrector activity at CFTR F508del mutant in human CFBE41o- cells transfected with RNF5 siRNA assessed as increase in CFTR mutant activity at 5 uM incubated for 24 hrs in presence of VX-661/VX-445; format: cell-based; procedure, shortened: as §5
[17] = system: Cystic fibrosis transmembrane conductance regulator (Homo sapiens), P13569 [F508del]; assay: Corrector activity at CFTR F508del mutant in human CFBE41o- cells transfected with RNF5 siRNA assessed as increase in CFTR mutant activity at 5 uM incubated for 24 hrs; format: cell-based; procedure, shortened: as §5
[18] = system: Cystic fibrosis transmembrane conductance regulator (Homo sapiens), P13569 [F508del]; assay: Corrector activity at CFTR F508del mutant in human CFBE41o- cells assessed as increase in CFTR mutant activity at 5 uM in presence of VX-661/VX-445 incubated for 24 hrs; format: cell-based; procedure, shortened: as §4
[19] = molecular target: Cystic fibrosis transmembrane conductance regulator (Homo sapiens, UniProt P13569, F508DEL); assay: Corrector activity at CFTR F508del mutant in human CFBE41o- cells coexpressing HS-YFP incubated for 25 mins by microplate reader based analysis; format: cell-based; procedure, shortened: as §4
Chain of Cystic fibrosis transmembrane conductance regulator (P13569 as listed by the source): as above

[20] = system: Cystic fibrosis transmembrane conductance regulator (Homo sapiens), P13569 [F508del]; assay: Corrector activity at CFTR F508del mutant in human CFBE41o- cells assessed as rescue of CFTR mutant at 3 uM incubated for 24 hrs in presence of VX-661 by Western blot analysis; format: cell-based
[21] = system: Cystic fibrosis transmembrane conductance regulator (Homo sapiens), P13569 [F508del]; assay: Corrector activity at CFTR F508del mutant in human CFBE41o- cells assessed as decrease in accumulation of ubiquitylated CFTR at 3 uM incubated for 24 hrs in presence of VX-661 by Western blot analysis; format: cell-based; procedure, shortened: as §2

Q: Which Activity [1] does the source give for Cc1ns/c(=N\C(=N\c2ccncc2)c2ccccc2)n1Cc1ccccc1 here?
A: Not Active

Q: For CCC(=O)N1CCN(c2ccc(-n3c(=O)ccc4cnc5ccc(-c6cnc7ccccc7c6)cc5c43)cc2C(F)(F)F)CC1, which Activity (CFBE41o- [2]) is on record?
A: Active

Q: Which results are given for CC(C)C[C@@H](C=O)NC(=O)[C@H](CC(C)C)NC(=O)[C@H](CC(C)C)NC(=O)OCc1ccccc1?
A: Activity [3]: inactive; Activity [4]: Active

Q: With Cc1ccc(Cn2c(C)ns/c2=N\C(=N\c2ccccc2)c2ccccc2)cc1 as the compound, how does the Activity (CFBE41o- [5]) read?
A: Non-Toxic

Q: Which results are given for Cc1ccc(NC(=O)C2(c3ccc4c(c3)OC(F)(F)O4)CC2)nc1-c1cccc(C(=O)O)c1 [LUMACAFTOR]?
A: Activity (CFBE41o- [6]): Toxic; Activity (CFBE41o- [5]): Non-Toxic

Q: For Cc1ns/c(=N\C(=N\c2ccccc2)c2ccccc2)n1Cc1cccc(N(C)C)c1, which Activity (CFBE41o- [5]) is on record?
A: Non-Toxic

Q: For Cc1ns/c(=N\C(=N\c2ccccc2)c2ccccc2)n1Cc1ccc(F)cc1, which Activity (CFBE41o- [5]) is on record?
A: Non-Toxic

Q: What about the Activity (CFBE41o- [7]) of the same compound?
A: inactive

Q: What does the source list for Cc1ns/c(=N\C(=N\c2ccccc2)c2ccccc2)n1-c1ccccc1?
A: Activity (CFBE41o- [5]): Non-Toxic; Activity [1]: Not Active; Activity (CFBE41o- [7]): inactive; Activity (CFBE41o- [8]): Toxic

Q: With COc1cccc(Cn2c(C)ns/c2=N\C(=N\c2ccccc2)c2ccccc2)c1 as the compound, how does the Activity [9] read?
A: Active

Q: What about the Activity [10] of the same compound?
A: Active

Q: And the Activity (CFBE41o- [5])?
A: Non-Toxic

Q: What about the Activity [11] of the same compound?
A: inactive

Q: What about the Activity [12] of the same compound?
A: Active

Q: What about the Activity [13] of the same compound?
A: Active

Q: What about the Activity [1] of the same compound?
A: Not Active

Q: What about the Activity [14] of the same compound?
A: Active

Q: What about the Activity [15] of the same compound?
A: Active

Q: What about the Activity [16] of the same compound?
A: inactive

Q: What about the Activity (CFBE41o- [7]) of the same compound?
A: Active

Q: And the Activity [17]?
A: inactive

Q: What about the Activity [18] of the same compound?
A: Active

Q: And the EC50 [19]?
A: 1.2 µM

Q: For Cc1nn(C)cc1S(=O)(=O)NC(=O)c1ccc(-n2ccc(OCC(C)(C)C(F)(F)F)n2)nc1N1C[C@@H](C)CC1(C)C, which Activity [20] is on record?
A: Active

Q: And the Activity [21]?
A: Active

Q: For Cc1ns/c(=N\C(=N\c2ccccc2)c2ccncc2)n1Cc1ccccc1, which Activity (CFBE41o- [5]) is on record?
A: Non-Toxic

Q: What about the Activity [1] of the same compound?
A: Not Active

Q: And the Activity (CFBE41o- [7])?
A: inactive

Q: With Cc1ns/c(=N\c2ccccn2)n1Cc1ccccc1 as the compound, how does the Activity [1] read?
A: Not Active

Q: Which results are given for Cc1ns/c(=N\C(=N\c2ccccc2)c2ccccc2)n1Cc1ccc(Br)cc1?
A: Activity (CFBE41o- [5]): Non-Toxic; Activity (CFBE41o- [7]): Active

Q: For Cc1cccc(Cn2c(C)ns/c2=N\C(=N\c2ccccc2)c2ccccc2)c1, which Activity (CFBE41o- [5]) is on record?
A: Non-Toxic
